Source: ChEMBL document CHEMBL2163325, “Discovery of phosphoinositide 3-kinases (PI3K) p110β isoform inhibitor 4-[2-hydroxyethyl(1-naphthylmethyl)amino]-6-[(2S)-2-methylmorpholin-4-yl]-1H-pyrimidin-2-one, an effective antithrombotic agent without associated bleeding and insulin resistance” (Bioorg Med Chem Lett, 2012)

Columns and labels:
[1] = molecular target: Phosphatidylinositol 4,5-bisphosphate 3-kinase catalytic subunit beta isoform (Homo sapiens, UniProt P42338); assay: Inhibition of human recombinant His6-tagged PI3K p110beta expressed in baculovirus infected cells using DiC8-PI(4,5)P2 as substrate after 20 mins by AlphaScreen assay
[2] = Lipophilicity, log D of the compound at pH 7.4 by HPLC analysis; format: physicochemical; conditions: buffer
Summary of the method: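 LogD measured at pH 7.4 by HPLC.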

[3] = species: Homo sapiens; assay: Selectivity ratio of IC50 for human PI3K p110alpha to IC50 for human PI3K p110beta
[4] = molecular target: Phosphatidylinositol 4,5-bisphosphate 3-kinase catalytic subunit alpha isoform (Homo sapiens, UniProt P42336); assay: Inhibition of human recombinant His6-tagged PI3K p110alpha expressed in baculovirus infected cells using DiC8-PI(4,5)P2 as substrate after 20 mins by AlphaScreen assay
[5] = molecular target: Cytochrome P450 3A4 (Homo sapiens, UniProt P08684); assay: Inhibition of CYP3A4; format: ADME
[6] = molecular target: Cytochrome P450 2C9 (Homo sapiens, UniProt P11712); assay: Inhibition of CYP2C9; format: ADME
[7] = test system: Rattus norvegicus; assay: Toxicity in overnight fasted Sprague-Dawley rat assessed as induction of insulin resistance administered as 30 mins infusion; format: organism-based; conditions: in vivo, iv, 0.5 h
Summary of the method: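 Overnight fasted SD rats (N = 6) infused with 4 consecutive escalating doses, each over 30 min. Blood taken at the end of each interval for plasma exposure, glucose and insulin. HOMA index is glucose × insulin, normalized to vehicle controls (N = 4) and pretreatment medians. Mean ± SEM.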

[8] = Toxicity in human adipocytes assessed as inhibition of insulin-induced glucose uptake; format: cell-based, Adipocyte

Sequence of Phosphatidylinositol 4,5-bisphosphate 3-kinase catalytic subunit alpha isoform (P42336 whole entry, canonical isoform): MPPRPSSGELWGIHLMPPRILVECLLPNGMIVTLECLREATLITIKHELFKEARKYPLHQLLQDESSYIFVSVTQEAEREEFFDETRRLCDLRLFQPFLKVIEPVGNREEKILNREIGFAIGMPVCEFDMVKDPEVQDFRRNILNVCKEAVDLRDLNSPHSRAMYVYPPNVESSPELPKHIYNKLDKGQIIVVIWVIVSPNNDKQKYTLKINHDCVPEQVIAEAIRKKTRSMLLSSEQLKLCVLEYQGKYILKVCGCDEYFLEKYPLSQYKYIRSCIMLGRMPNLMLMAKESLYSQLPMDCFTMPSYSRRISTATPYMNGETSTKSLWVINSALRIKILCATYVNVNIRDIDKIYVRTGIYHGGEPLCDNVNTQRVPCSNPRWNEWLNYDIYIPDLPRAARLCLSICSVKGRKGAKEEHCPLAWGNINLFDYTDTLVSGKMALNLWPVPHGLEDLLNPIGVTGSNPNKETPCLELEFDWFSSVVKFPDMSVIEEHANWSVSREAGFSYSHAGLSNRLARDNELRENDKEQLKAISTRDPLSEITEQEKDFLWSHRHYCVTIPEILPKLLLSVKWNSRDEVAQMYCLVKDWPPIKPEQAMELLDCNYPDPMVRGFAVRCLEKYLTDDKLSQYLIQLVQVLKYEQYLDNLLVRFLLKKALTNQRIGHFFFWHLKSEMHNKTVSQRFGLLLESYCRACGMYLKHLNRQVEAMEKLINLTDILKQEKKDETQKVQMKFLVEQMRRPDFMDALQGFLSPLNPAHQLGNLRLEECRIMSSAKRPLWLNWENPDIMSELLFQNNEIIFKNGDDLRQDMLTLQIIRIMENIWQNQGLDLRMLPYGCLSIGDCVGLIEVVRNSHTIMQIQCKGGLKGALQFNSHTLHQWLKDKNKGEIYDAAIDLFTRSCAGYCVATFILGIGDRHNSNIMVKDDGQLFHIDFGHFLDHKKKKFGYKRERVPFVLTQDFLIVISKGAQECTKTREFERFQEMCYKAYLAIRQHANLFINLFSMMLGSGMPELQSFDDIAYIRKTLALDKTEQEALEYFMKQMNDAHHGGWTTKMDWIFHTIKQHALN
Sequence of Phosphatidylinositol 4,5-bisphosphate 3-kinase catalytic subunit beta isoform (P42338 whole entry, canonical isoform): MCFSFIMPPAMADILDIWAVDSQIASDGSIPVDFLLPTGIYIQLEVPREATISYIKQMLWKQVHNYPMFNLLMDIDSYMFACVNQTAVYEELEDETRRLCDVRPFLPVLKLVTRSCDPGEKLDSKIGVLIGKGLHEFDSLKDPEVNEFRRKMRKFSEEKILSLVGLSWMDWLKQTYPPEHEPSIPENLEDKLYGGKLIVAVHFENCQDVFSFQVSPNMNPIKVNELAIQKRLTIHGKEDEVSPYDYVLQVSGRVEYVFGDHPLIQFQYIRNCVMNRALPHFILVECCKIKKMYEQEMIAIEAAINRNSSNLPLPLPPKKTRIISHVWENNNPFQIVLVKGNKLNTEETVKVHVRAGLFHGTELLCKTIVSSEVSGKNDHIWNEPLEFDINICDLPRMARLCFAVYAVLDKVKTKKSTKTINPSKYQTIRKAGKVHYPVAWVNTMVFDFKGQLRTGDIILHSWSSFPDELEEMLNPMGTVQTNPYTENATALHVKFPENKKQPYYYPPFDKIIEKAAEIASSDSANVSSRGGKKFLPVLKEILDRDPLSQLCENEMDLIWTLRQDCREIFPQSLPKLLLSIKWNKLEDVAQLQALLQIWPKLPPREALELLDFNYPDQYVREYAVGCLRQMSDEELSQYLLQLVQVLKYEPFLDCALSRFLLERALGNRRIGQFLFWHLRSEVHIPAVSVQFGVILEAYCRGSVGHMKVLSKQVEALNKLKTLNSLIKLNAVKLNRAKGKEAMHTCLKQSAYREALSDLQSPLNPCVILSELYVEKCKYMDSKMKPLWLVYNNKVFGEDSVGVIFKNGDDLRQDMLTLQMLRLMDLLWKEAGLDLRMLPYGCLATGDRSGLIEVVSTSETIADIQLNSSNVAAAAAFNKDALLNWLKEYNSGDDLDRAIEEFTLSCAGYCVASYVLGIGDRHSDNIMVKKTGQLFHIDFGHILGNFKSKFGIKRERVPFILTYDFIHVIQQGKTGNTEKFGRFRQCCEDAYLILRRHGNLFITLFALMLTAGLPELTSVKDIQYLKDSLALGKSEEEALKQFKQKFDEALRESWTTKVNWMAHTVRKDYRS
Sequence of Cytochrome P450 2C9 (P11712 whole entry, the tested form may be a part): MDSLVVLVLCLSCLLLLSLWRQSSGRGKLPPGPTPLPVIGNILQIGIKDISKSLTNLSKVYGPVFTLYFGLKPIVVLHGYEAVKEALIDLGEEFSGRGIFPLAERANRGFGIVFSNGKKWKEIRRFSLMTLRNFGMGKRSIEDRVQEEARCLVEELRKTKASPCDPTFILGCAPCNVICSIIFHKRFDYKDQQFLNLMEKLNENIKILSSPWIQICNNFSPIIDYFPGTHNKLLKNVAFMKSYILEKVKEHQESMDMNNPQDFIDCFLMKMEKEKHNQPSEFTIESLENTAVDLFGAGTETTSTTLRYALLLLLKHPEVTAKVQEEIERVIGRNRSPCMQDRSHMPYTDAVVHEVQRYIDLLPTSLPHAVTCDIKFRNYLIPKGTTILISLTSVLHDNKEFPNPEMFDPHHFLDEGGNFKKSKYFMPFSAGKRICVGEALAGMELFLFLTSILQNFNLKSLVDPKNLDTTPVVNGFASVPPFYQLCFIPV
Sequence of Cytochrome P450 3A4 (P08684 whole entry): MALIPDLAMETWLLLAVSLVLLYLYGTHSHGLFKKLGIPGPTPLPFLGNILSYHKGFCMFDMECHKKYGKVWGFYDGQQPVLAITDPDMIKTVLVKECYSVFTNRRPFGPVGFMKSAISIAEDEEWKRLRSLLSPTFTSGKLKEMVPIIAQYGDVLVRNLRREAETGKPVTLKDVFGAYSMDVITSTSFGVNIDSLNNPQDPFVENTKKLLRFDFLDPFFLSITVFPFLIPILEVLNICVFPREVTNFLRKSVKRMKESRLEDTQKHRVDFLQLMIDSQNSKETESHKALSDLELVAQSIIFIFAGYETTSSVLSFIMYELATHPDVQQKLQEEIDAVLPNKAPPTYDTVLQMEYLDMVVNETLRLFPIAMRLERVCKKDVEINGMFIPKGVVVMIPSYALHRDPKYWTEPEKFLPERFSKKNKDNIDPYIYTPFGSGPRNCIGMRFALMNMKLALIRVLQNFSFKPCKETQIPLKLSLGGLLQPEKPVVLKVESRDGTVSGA

| IC50 [1] [µM] | logD [2] | Ratio IC50 [3] | IC50 [4] [µM] | IC50 [5] [µM] | IC50 [6] [µM] | SMILES | Activity [7] | IC50 [8] [µM] |
| --- | --- | --- | --- | --- | --- | --- | --- | --- |
| 0.98 | 3 | 58 | 56.9 |  |  | O=c1nc(N2CCOCC2)cc(N(Cc2cccc3ccccc23)CC(O)C(F)(F)F)[nH]1 (stereo unspecified) |  |  |
| 1.2 | 1.5 | > 64 | > 83.3 |  |  | CN(C)CCCN(Cc1cccc2ccccc12)c1cc(N2CCOCC2)nc(=O)[nH]1 |  |  |
| 0.007 | 2.6 |  | 0.84 | 0.7 | 0.4 | Cc1cc(-c2cc(=O)[nH]c(NCc3cccc4ccccc34)n2)ccn1 |  |  |
| 0.6 | 2.37 | 355 | 212 |  |  | CN(Cc1cccc2ccccc12)c1cc(N2CCOCC2)nc(=O)[nH]1 |  |  |
| 0.14 | 2 | 808 | 112 |  |  | CC(O)CN(Cc1cccc2ccccc12)c1cc(N2CCOCC2)nc(=O)[nH]1 (stereo unspecified) |  |  |
| 24 | 2.7 |  | 82.6 |  |  | COC1CN(c2cc(=O)[nH]c(NCc3cccc4ccccc34)n2)C1 |  |  |
| 11 | 1.9 |  | 62.3 |  |  | O=c1cc(-c2cn[nH]c2)nc(NCc2cccc3ccccc23)[nH]1 |  |  |
| 1 | 1.9 |  | 349 |  |  | C[C@@H]1CN(c2cc(N(CCO)Cc3cccc4ccccc34)[nH]c(=O)n2)CCO1 |  |  |
|  |  |  |  |  |  | Cc1cc([C@@H](C)Nc2ccccc2C(=O)O)c2nc(N3CCOCC3)cc(=O)n2c1 [AZD-6482] | Dose-dependent effect | 4.4 |
| 0.1 | 1.75 | 524 | 51.5 |  |  | O=c1nc(N2CCOCC2)cc(N(CCCO)Cc2cccc3ccccc23)[nH]1 |  |  |
| 0.09 | 1.55 | 340 | 30.8 |  |  | O=c1nc(N2CCOCC2)cc(N(CCO)Cc2cccc3ccccc23)[nH]1 |  |  |
| 0.22 | 2.5 | 690 | 149 |  |  | CCC(O)CN(Cc1cccc2ccccc12)c1cc(N2CCOCC2)nc(=O)[nH]1 (stereo unspecified) |  |  |
| 3.1 | 1.4 | > 26 | > 83.3 |  |  | CN(C)CCN(Cc1cccc2ccccc12)c1cc(N2CCOCC2)nc(=O)[nH]1 |  |  |
| 0.2 | 1.8 | 373 | 73.7 |  |  | O=c1nc(N2CCOCC2)cc(N(CCCCO)Cc2cccc3ccccc23)[nH]1 |  |  |
| 31 | 1.6 |  | 160 |  |  | O=c1cc(N2CCC(O)CC2)nc(NCc2cccc3ccccc23)[nH]1 |  |  |
| 0.034 | 2.9 | 65 | 2.2 |  |  | CC1CN(c2cc(=O)[nH]c(NCc3cccc4ccccc34)n2)CCO1 (stereo unspecified) |  |  |
| 0.13 | 2.5 | 628 | 82.8 |  |  | CCN(Cc1cccc2ccccc12)c1cc(N2CCOCC2)nc(=O)[nH]1 |  |  |
| 0.97 | 2.6 | 78 | 76 |  |  | O=c1nc(N2CCOCC2)cc(N(Cc2cccc3ccccc23)C2CC2)[nH]1 |  |  |
| 1.4 | 3.15 | 143 | 205 |  |  | CC(C)(CO)CN(Cc1cccc2ccccc12)c1cc(N2CCOCC2)nc(=O)[nH]1 |  |  |
